hERG rescue: hERG rescue from dofetilide block, primary screen, cell-based, CHO-hERG, FluxOR thallium flux, dofetilide IC70. dofetilide IC70 present. Voltage-gated inwardly rectifying potassium channel KCNH2 (Homo sapiens), Q12809. activation (rescue from dofetilide block), less the hit threshold, % at 10 µM. hit rate 0.51% among 310,000. AID 1511, 2009;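 active = activation above the mean of controls blocked by dofetilide plus 5 SD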;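 also: thallium influx through hERG after potassium depolarization seen as dye fluorescence rise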
KCNQ1 inh: inhibitors of human KCNQ1 channel, primary screen, cell-based, thallium flux, high-throughput; CHO-K1 KCNQ1, FluxOR thallium flux fluorescence; active compounds read high; AID 2642, 2010; hit rate 1.3% among 310,000; B-score at 10 µM; Potassium voltage-gated channel subfamily KQT member 1 (Homo sapiens), P51787;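 active = compounds whose thallium flux B-score, printed positive for inhibition, exceeds three library SD while starting fluorescence stays within three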;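 also: channel opened by potassium depolarization with thallium stimulus after 20 min compound exposure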
KCNK3 block: human KCNK3 channel inhibitors, primary screen, CHO cells, FluxOR thallium flux, B-score; AID 602410, 2012; hit rate 0.84% among 340,000; B-score at 10 µM; FluxOR fluorescence; active compounds read low;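 active = B-score under library mean minus 4 SD, starting fluorescence ratio at most library mean plus 5 SD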;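 also: more negative B-score means stronger inhibition of thallium flux through KCNK3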
Kir21 block: inhibitors of mouse Kir2.1 inward-rectifier potassium channel; Inward rectifier potassium channel 2 (Mus musculus), P35561; HEK293-Kir2.1, FluxOR thallium flux fluorescence; active compounds read low; B-score at 10 µM; hit rate 0.85% among 310,000;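 active = fluorescence ratio B-score at or below minus 3 SD of library scores, with starting-brightness B-score within 2 SD, cut at about -4.2 in these data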;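 also: channel flux triggered by added potassium and thallium sulfate stimulus; B-score of peak minus minimum fluorescence over baseline after thallium stimulus; more negative B-score means stronger Kir2.1 block with less thallium influx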
KCNK9 block: KCNK9 potassium channel inhibitors, primary screen, HEK293 cells, thallium flux | hit rate 1.2% among 310,000 | FluxOR thallium flux fluorescence; active compounds read low | Potassium channel subfamily K member 9 (Homo sapiens), Q9NPC2 | B-score at 10 µM;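 active = ratio B-score over 3 SD below the library mean, with starting fluorescence within 5 SD of its mean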;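 also: negative B-score means less thallium flux so channel inhibition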
Target sequence (Q9NPC2 whole entry, looked up): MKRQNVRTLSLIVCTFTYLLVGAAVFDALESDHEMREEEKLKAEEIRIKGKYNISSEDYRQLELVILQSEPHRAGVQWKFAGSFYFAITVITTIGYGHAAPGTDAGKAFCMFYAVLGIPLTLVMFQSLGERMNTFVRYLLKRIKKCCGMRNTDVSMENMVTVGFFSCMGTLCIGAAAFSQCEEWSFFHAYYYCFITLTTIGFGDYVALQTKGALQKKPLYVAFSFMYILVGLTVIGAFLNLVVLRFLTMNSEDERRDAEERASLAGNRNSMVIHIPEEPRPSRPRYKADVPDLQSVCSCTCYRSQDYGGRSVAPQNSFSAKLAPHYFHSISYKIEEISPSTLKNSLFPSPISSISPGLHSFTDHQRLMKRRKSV
KCNQ1 act: potentiators or activators of KCNQ1 channel, primary screen, cell-based, thallium flux, high-throughput. Potassium voltage-gated channel subfamily KQT member 1 (Homo sapiens), P51787. CHO-K1 KCNQ1, thallium flux FluxOR fluorescence; active compounds read high. B-score at 10 µM. hit rate 0.35% among 310,000. AID 2648, 2010;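 active = fluorescence ratio B-score, a plate-corrected score, at least three library SD, with initial intensity B-score within 5 SD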
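Medium – assay buffer, equal DMSO in all wells · Material – CHO-K1 cell line with stable KCNQ1 potassium channel expression · Signal – kinetic FluxOR thallium fluorescence, 10-s 1-Hz baseline, 110-s post-stimulus read · Compound – single concentration per compound, DMSO matched to controls · Schedule – 37 °C overnight plating, 90-min dark dye load, 20-min compound pretreatment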
KCNK9 block conf: KCNK9 potassium channel inhibitors, confirmation, HEK293 cells, thallium flux, duplicate | shares compounds with KCNK9 block | FluxOR thallium flux fluorescence | inhibition, % at 10 µM | hit rate 43% among 4,900 | AID 492992, 2010;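 active = thallium signal inhibited by more than 5 SD of the compound-free buffer control wells, on both duplicate plates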;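 also: 0% = assay buffer control wells without compound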
Kir2-1 spec: mouse Kir2.1 channel inhibition, confirmation, selectivity assay for KCNK9 modulator project, cell-based, HEK293, thallium flux; shares compounds with KCNK9 block; Kir2.1 cells, FluxOR thallium flux fluorescence; inhibition, % at 10 µM; hit rate 4% among 4,900;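 active = thallium signal drop more than 5 SD beyond the mean of the no-compound control wells, seen in both duplicate plates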;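 also: signal is fluorescence rise after thallium addition divided by baseline fluorescence; plate controls were assay buffer only for no effect and full block by chlorpromazine control for full effect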
KCNK9 uninduced: thallium flux in non-induced HEK293 cells, confirmation, counter-screen for KCNK9 inhibitor project, cell-based, second counter screen, non-induced KCNK9-HEK293; shares compounds with KCNK9 block; FluxOR thallium flux; inhibition, % at 10 µM; hit rate 40% among 4,900;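 active = thallium signal drop beyond 5 SD of the untreated control mean, on both duplicate plates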;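 also: plate controls were buffer only IC0 wells for no effect and SID17386958 at its maximal inhibitory level for full effect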
An asterisk follows results filed as active; i = inactive; x = no result given. Compounds with a hit are over-represented: about 3.8% of the library has one in this group of screens.

SMILES	hERG rescue	KCNQ1 inh	KCNK3 block	Kir21 block	KCNK9 block	KCNQ1 act	KCNK9 block conf	Kir2-1 spec	KCNK9 uninduced
CCN(CC(=O)Nc1ccccc1C(F)(F)F)C(=O)c1ccccc1Sc1ccccc1C#N	x	x	i	x	x	x	x	x	x
CCOc1ccc(OCc2ccc(C(=O)N3CCCC(C)C3)cc2)cc1 (centres undefined)	0	i	i	1.3	i	i	i	i	i
CC1CCN(CC(=O)n2c3c(c4ccccc42)CCCC3)CC1	-9	i	i	0.23	i	i	i	i	i
Cc1cccc(Cn2cc(/C=C/[N+](=O)[O-])c3ccccc32)c1	-21	i	i	-2.5	i	i	x	x	x
COc1ccc(/C=C/c2nc(-c3ccccc3O)n[nH]2)cc1OC	2	i	i	-1.6	i	i	i	i	i
Cc1cccc2nc(-c3ccccc3)nc(N[C@@H](CO)c3ccccc3)c12	-12	i	i	-0.53	-8.3*	i	50%*	i	44%*
Cc1cc(C)c(C)c(OCc2nc(-c3cccnc3)no2)c1	-15	i	i	-0.11	i	i	x	x	x
NC(=O)C1CCN(CC(=O)N2N=CCC2c2ccccc2)CC1 (centres undefined)	-7	i	i	-0.32	-8.9*	i	i	i	i
CCn1c(SCC(=O)N2CCOCC2)nnc1C(C)NC(=O)c1ccccc1 (centres undefined)	-4	i	i	1.3	i	i	x	x	x
Cc1ccc(C(=O)OCCN2CCN(c3ncc(C(F)(F)F)cc3Cl)CC2)cc1	-13	i	i	0.62	i	i	i	i	i
CCc1ccc(NC(=O)CSc2nc3ccccc3nc2N2CCCC2)cc1	-10	6*	i	-2.2	i	i	i	i	i
CC(C)C(NC(N)=O)C(=O)NC1CCCCC1 (centres undefined)	-2	i	x	0.09	i	i	x	x	x
CN(Cc1ccc(C(F)(F)F)cc1)C(=O)c1ccc(Oc2ccccc2)cc1	-3	i	i	0.04	i	i	i	i	26%*
CCn1c(=O)c(CCC(=O)N2CCOCC2)c(C)c2c(C)nn(-c3ccccc3)c21	-10	i	i	-0.84	i	i	i	i	i
Cc1sc2nc(C3CC3)nc(SCC(=O)N3c4ccccc4CC3C)c2c1C (centres undefined)	-16	i	i	-1.2	i	i	i	i	i
COc1ccc(C(=O)CCC(=O)Nc2cccnc2)cc1OC	-5	i	i	0.94	i	i	x	x	x
O=C(c1ccc2nccnc2c1)N1CCN(c2ccccc2)CC1	-5	i	i	-1.6	i	i	x	x	x
COC(=O)c1cccc(C(=O)N2CCCC(Nc3ccc(C)c(C)c3)C2)c1 (centres undefined)	-10	i	i	-1.8	i	i	i	i	i
COCc1ccc(C(=O)N2CCCC(N(C)Cc3ccccc3)C2)s1 (centres undefined)	-4	i	i	-0.32	i	i	x	x	x
CCC(=O)N(CCC(Cc1ccccc1)c1ccc2c(c1)OCO2)Cc1ccccc1F (centres undefined)	-11	9*	i	2.5	-13*	i	65%*	i	32%*
COc1ccc(N=C(c2ccccc2)c2c(C)[nH]n(-c3ccccc3)c2=O)c(OC)c1	-16	6*	i	-0.7	i	i	i	i	32%*
Cc1cc2c(=O)n(CC(=O)NCC(=O)N3CCN(Cc4ccccc4)CC3)cnc2s1	-6	i	i	0.75	-11*	i	i	i	i
O=c1oc2cc(Oc3ccc(C(F)(F)F)cc3[N+](=O)[O-])ccc2c2c1CCC2	-7	i	i	0.17	i	i	x	x	x
COC(=O)/C(=C\Nc1ccc(Cl)c2ccccc12)c1ncc(C(F)(F)F)cc1Cl	-6	i	i	-0.83	i	i	x	x	x
O=C(Cc1cccc(NC(=O)C2CCCN(C(=O)C3CCCCC3)C2)c1)Nc1cccc(C(=O)N2CCCC2)c1 (centres undefined)	x	x	i	x	x	x	x	x	x
SMILES	hERG rescue	KCNQ1 inh	KCNK3 block	Kir21 block	KCNK9 block	KCNQ1 act	KCNK9 block conf	Kir2-1 spec	KCNK9 uninduced
COc1ccc(N2CCN(C(=S)NCc3ccccc3)CC2)cc1	-9	i	i	0.45	i	i	x	x	x
CCCCCCCn1c2c(c(=N)c3ccccc31)CCC2	-31	i	-11*	-6.7*	-10*	i	47%*	77%*	i
COc1cccc(N2CCN(c3ccc4nnc(CCC(=O)Nc5ncccc5C)n4n3)CC2)c1	-18	i	i	-0.64	i	i	x	x	x
COc1ccc(C(=O)OC2CCN(c3ncc(C(F)(F)F)cc3Cl)CC2)cc1	-10	i	i	-0.02	i	i	i	i	i
COc1ccccc1C(=O)NC(=O)COC(=O)c1cccc(NC(C)=O)c1	-11	i	i	-0.21	i	i	x	x	x
CC(C)Cc1ccc(CN2CCCC(NC(=O)CCN3CCOCC3)C2)cc1 (centres undefined)	-8	i	i	-0.21	i	i	x	x	x
Cc1nc2ccc(NC(=O)c3ccc([N+](=O)[O-])cc3)cc2s1	-4	i	i	2.2	i	i	i	i	i
COc1ccc(C2Nc3ccccc3C(=O)N2Cc2ccco2)cc1COc1ccc(F)cc1 (centres undefined)	-8	i	i	-1.3	-9*	i	35%*	i	36%*
N#Cc1c(NC(=O)C2CC=CCC2C(=O)O)sc2c1CCCCCC2 (centres undefined)	-5	i	i	0.21	i	i	x	x	x

Compound activity deposited in PubChem BioAssay by Johns Hopkins Ion Channel Center.
